Converted amounts (≈) assume the structure as drawn.
Experiments:
Acinetobacter baumannii [1] = test: Synergistic antibacterial activity against Acinetobacter baumannii AYE assessed as fold change in rifampicin MIC at <=0.25 times MIC incubated for overnight by microbroth dilution checkerboard assay relative to rifampicin alone; format: functional
How it was run: (§1)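 Checkerboard microdilution under MIC conditions (TSB, overnight, 37 °C). Two-fold series of each agent were combined on one plate before bacteria were added, and single-agent MICs were measured on the same plate. FIC = sum of combination MIC/alone MIC for each agent, taken from the most synergistic well. Three independent repeats, mean ± SD. ≤0.5 was taken as strong synergy and 0.5–<1 as weak.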

Klebsiella pneumoniae [2] = test: Synergistic antibacterial activity against […] Klebsiella pneumoniae M6 assessed as rifampicin MIC at <=0.25 times MIC incubated for overnight by microbroth dilution checkerboard assay; format: functional
How it was run: (§2)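 Checkerboard run under the MIC conditions (TSB, overnight, 37 °C). Antibiotic and lipoguanidine 2-fold series were combined on one plate before bacteria were added. Growth/no-growth was scored as for the MIC (<0.1 OD600). Single-agent MICs were measured on the same plates. Three independent repeats were done.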

Pseudomonas aeruginosa [3] = test: Synergistic antibacterial activity against Pseudomonas aeruginosa NCTC 13437 assessed as bacterial growth inhibition incubated for overnight in presence of PBMN by microbroth dilution method relative to control; format: functional
How it was run: (§3)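 Adapted broth microdilution in TSB. The test compound was in a 2-fold dilution series, with PMBN added at a fixed 30 µg/mL. Bacteria at OD 0.02 were added, and plates were incubated overnight at 37 °C. Growth/no growth was read as for the MIC (<0.1 OD600).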

Escherichia coli [4] = test: Synergistic antibacterial activity against Escherichia coli NCTC 12923 assessed as rifampicin MIC at <=0.25 times MIC incubated for overnight by microbroth dilution checkerboard assay; format: functional; how it was run: as §1
Staphylococcus aureus [5] = test: Antibacterial activity against methicillin sensitive Staphylococcus aureus ATCC 9144 assessed as bacterial growth inhibition incubated for overnight by microbroth dilution method; format: functional
How it was run: (§4)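 Microbroth dilution in Tryptic Soy Broth. DMSO stocks were diluted in TSB as 2-fold series. Overnight TSB cultures were back-diluted to OD 0.01 and mixed 1:1 with compound. Incubation was overnight at 37 °C. MIC is the lowest concentration with no visible growth (<0.1 OD600). DMSO at equivalent concentrations was checked.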

Klebsiella pneumoniae [6] = test: Synergistic antibacterial activity against Klebsiella pneumoniae NCTC 13368 assessed as bacterial growth inhibition incubated for overnight in presence of PBMN by microbroth dilution method relative to control; format: functional; how it was run: as §3
Enterococcus faecalis [7] = test: Antibacterial activity against vancomycin resistant Enterococcus faecalis NCTC 12201 assessed as bacterial growth inhibition incubated for overnight by microbroth dilution method; format: functional; how it was run: as §4
Escherichia coli [8] = test: Antibacterial activity against Escherichia coli NCTC 12923 assessed as bacterial growth inhibition incubated for overnight by microbroth dilution method; format: functional
How it was run: (§5)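 Broth microdilution in Tryptic Soy Broth. DMSO stocks were diluted in TSB as 2-fold series. Overnight TSB cultures were back-diluted to OD 0.01 and mixed 1:1 with compound. Incubation was overnight at 37 °C. MIC was the lowest concentration without visible growth (<0.1 OD600). DMSO vehicle was checked at equivalent concentrations.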

Acinetobacter baumannii [9] = test: Synergistic antibacterial activity against Acinetobacter baumannii AYE assessed as rifampicin MIC at <=0.25 times MIC incubated for overnight by microbroth dilution checkerboard assay; format: functional; how it was run: as §1
Acinetobacter baumannii [10] = test: Antibacterial activity against Acinetobacter baumannii ATCC 17978 assessed as bacterial growth inhibition incubated for overnight by microbroth dilution method; format: functional; how it was run: as §5
Pseudomonas aeruginosa [11] = test: Antibacterial activity against Pseudomonas aeruginosa PAO1 assessed as bacterial growth inhibition incubated for overnight by microbroth dilution method; format: functional; how it was run: as §5
Staphylococcus aureus [12] = test: Antibacterial activity against methicillin resistant Staphylococcus aureus NCTC 13616 assessed as bacterial growth inhibition incubated for overnight by microbroth dilution method; format: functional; how it was run: as §4
Pseudomonas aeruginosa [13] = test: Synergistic antibacterial activity against Pseudomonas aeruginosa NCTC 13437 assessed as rifampicin MIC at <=0.25 times MIC incubated for overnight by microbroth dilution checkerboard assay; format: functional
How it was run: (§6)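 Checkerboard microdilution in Tryptic Soy Broth, run like the MIC assay. Overnight TSB cultures were back-diluted to OD 0.01 and added 1:1 to the combined two-fold series of both agents, then incubated overnight at 37 °C. Growth/no-growth was called at <0.1 OD600. MICs alone were read on the same plates. FIC index came from the most synergistic well; three independent repeats, mean ± SD.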

Klebsiella pneumoniae [14] = test: Synergistic antibacterial activity against Klebsiella pneumoniae NCTC 13368 assessed as fold change in rifampicin MIC at <=0.25 times MIC incubated for overnight by microbroth dilution checkerboard assay relative to rifampicin alone; format: functional; how it was run: as §2
Acinetobacter baumannii [15] = test: Synergistic antibacterial activity against Acinetobacter baumannii ATCC 17978 assessed as bacterial growth inhibition incubated for overnight in presence of PBMN by microbroth dilution method relative to control; format: functional; how it was run: as §3
Klebsiella pneumoniae [16] = test: Antibacterial activity against ESBL Klebsiella pneumoniae NCTC 13368 assessed as bacterial growth inhibition incubated for overnight by microbroth dilution method
Enterococcus faecium = test: Antibacterial activity against vancomycin resistant Enterococcus faecium NCTC 12204 assessed as bacterial growth inhibition incubated for overnight by microbroth dilution method; format: functional; how it was run: as §4
Staphylococcus aureus [17] = test: Antibacterial activity against methicillin sensitive Staphylococcus aureus 1199B assessed as bacterial growth inhibition incubated for overnight by microbroth dilution method; format: functional; how it was run: as §4
Escherichia coli [18] = test: Synergistic antibacterial activity against Escherichia coli NCTC 12923 assessed as fold change in rifampicin MIC at <=0.25 times MIC incubated for overnight by microbroth dilution checkerboard assay relative to rifampicin alone; format: functional; how it was run: as §1
Pseudomonas aeruginosa [19] = test: Synergistic antibacterial activity against Pseudomonas aeruginosa NCTC 13437 assessed as fold change in rifampicin MIC at <=0.25 times MIC incubated for overnight by microbroth dilution checkerboard assay relative to rifampicin alone; format: functional; how it was run: as §6
Klebsiella pneumoniae [20] = test: Synergistic antibacterial activity against Klebsiella pneumoniae M6 assessed as bacterial growth inhibition incubated for overnight in presence of PBMN by microbroth dilution method relative to control; format: functional; how it was run: as §3
Klebsiella pneumoniae [21] = test: Antibacterial activity against Klebsiella pneumoniae M6 assessed as bacterial growth inhibition incubated for overnight by microbroth dilution method
Acinetobacter baumannii [22] = test: Antibacterial activity against Acinetobacter baumannii AYE assessed as bacterial growth inhibition incubated for overnight by microbroth dilution method; format: functional; how it was run: as §5
Pseudomonas aeruginosa [23] = test: Synergistic antibacterial activity against Pseudomonas aeruginosa PAO1 assessed as bacterial growth inhibition incubated for overnight in presence of […] by microbroth dilution method relative to control; format: functional
How it was run: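 Fixed-concentration combination MIC in TSB. The first agent was set in a two-fold dilution series (100 µL/well), then 50 µL/well of the second agent at a fixed concentration was added; PMBN was fixed at 30 µg/mL. Bacteria at OD 0.02 (50 µL) went into 150 µL of compounds, overnight at 37 °C. MIC was the lowest concentration without visible growth (<0.1 OD600).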

Klebsiella pneumoniae [24] = test: Synergistic antibacterial activity against Klebsiella pneumoniae NCTC 13368 assessed as rifampicin MIC at <=0.25 times MIC incubated for overnight by microbroth dilution checkerboard assay; format: functional; how it was run: as §1
Escherichia coli [25] = test: Synergistic antibacterial activity against Escherichia coli NCTC 12923 assessed as bacterial growth inhibition incubated for overnight in presence of PBMN by microbroth dilution method relative to control; format: functional; how it was run: as §3
Pseudomonas aeruginosa [26] = test: Synergistic antibacterial activity against Pseudomonas aeruginosa PAO1 assessed as rifampicin MIC at <=0.25 times MIC incubated for overnight by microbroth dilution checkerboard assay; format: functional; how it was run: as §6
Pseudomonas aeruginosa [27] = test: Antibacterial activity against Pseudomonas aeruginosa NCTC 13437 assessed as bacterial growth inhibition incubated for overnight by microbroth dilution method; format: functional; how it was run: as §5
Acinetobacter baumannii [28] = test: Synergistic antibacterial activity against Acinetobacter baumannii ATCC 17978 assessed as rifampicin MIC at <=0.25 times MIC incubated for overnight by microbroth dilution checkerboard assay; format: functional; how it was run: as §1
Staphylococcus aureus [29] = test: Antibacterial activity against methicillin resistant Staphylococcus aureus USA 300 assessed as bacterial growth inhibition incubated for overnight by microbroth dilution method; format: functional; how it was run: as §4
Pseudomonas aeruginosa [30] = test: Synergistic antibacterial activity against Pseudomonas aeruginosa PAO1 assessed as fold change in rifampicin MIC at <=0.25 times MIC incubated for overnight by microbroth dilution checkerboard assay relative to rifampicin alone; format: functional; how it was run: as §6
Acinetobacter baumannii [31] = test: Synergistic antibacterial activity against Acinetobacter baumannii ATCC 17978 assessed as fold change in rifampicin MIC at <=0.25 times MIC incubated for overnight by microbroth dilution checkerboard assay relative to rifampicin alone; format: functional; how it was run: as §1
Enterococcus faecalis [32] = test: Antibacterial activity against vancomycin sensitive Enterococcus faecalis NCTC 775 assessed as bacterial growth inhibition incubated for overnight by microbroth dilution method
Acinetobacter baumannii [33] = test: Synergistic antibacterial activity against Acinetobacter baumannii AYE assessed as bacterial growth inhibition incubated for overnight in presence of PBMN by microbroth dilution method relative to control; format: functional; how it was run: as §3

Structure (SMILES)	fold change (FC) (Acinetobacter baumannii [1])	MIC (Klebsiella pneumoniae [2]) [µg/mL]	inhibition (INH) (Pseudomonas aeruginosa [3]) [%]	MIC (Escherichia coli [4]) [µg/mL]	MIC (Staphylococcus aureus [5]) [µg/mL]	inhibition (INH) (Klebsiella pneumoniae [6]) [%]	MIC (Enterococcus faecalis [7]) [µg/mL]	MIC (Escherichia coli [8]) [µg/mL]	MIC (Acinetobacter baumannii [9]) [µg/mL]	MIC (Acinetobacter baumannii [10]) [µg/mL]	MIC (Pseudomonas aeruginosa [11]) [µg/mL]	MIC (Staphylococcus aureus [12]) [µg/mL]	MIC (Pseudomonas aeruginosa [13]) [µg/mL]	fold change (FC) (Klebsiella pneumoniae [14])	inhibition (INH) (Acinetobacter baumannii [15]) [%]	MIC (Klebsiella pneumoniae [16]) [µg/mL]	MIC (Enterococcus faecium) [µg/mL]	MIC (Staphylococcus aureus [17]) [µg/mL]	fold change (FC) (Escherichia coli [18])	fold change (FC) (Pseudomonas aeruginosa [19])	also measured
CCCCCCCCCCCCCCCCCCNC(=N)NCCCCN	>=4	16	<20	4	8 (≈ 20.9 µM)	<20	2 (≈ 5.23 µM)	> 128	2	16 (≈ 41.8 µM)	> 128	4 (≈ 10.5 µM)	32	0	<20	> 128	2 (≈ 5.23 µM)	4 (≈ 10.5 µM)	0	0	inhibition (INH) (Klebsiella pneumoniae [20]): <20%; MIC (Klebsiella pneumoniae [21]): > 128 µg/mL; MIC (Acinetobacter baumannii [22]): 128 µg/mL (≈ 334 µM); inhibition (INH) (Pseudomonas aeruginosa [23]): <20%; MIC (Klebsiella pneumoniae [24]): 16 µg/mL; inhibition (INH) (Escherichia coli [25]): <20%; MIC (Pseudomonas aeruginosa [26]): 16 µg/mL; MIC (Pseudomonas aeruginosa [27]): > 128 µg/mL; MIC (Acinetobacter baumannii [28]): ≤ 0.125 µg/mL; MIC (Staphylococcus aureus [29]): 2 µg/mL (≈ 5.23 µM); fold change (FC) (Pseudomonas aeruginosa [30]): 0; fold change (FC) (Acinetobacter baumannii [31]): >=4; MIC (Enterococcus faecalis [32]): 2 µg/mL (≈ 5.23 µM); inhibition (INH) (Acinetobacter baumannii [33]): <20%
CCCCC/C=C\C/C=C\CCCCCCCCNC(=N)NCCCCCCCCNC(=N)N	>=4	0.5	<20	8	2 (≈ 4.19 µM)	<20	4 (≈ 8.39 µM)	8 (≈ 16.8 µM)	1	4 (≈ 8.39 µM)	> 128	4 (≈ 8.39 µM)	16	>=4	<20	32 (≈ 67.1 µM)	2 (≈ 4.19 µM)	2 (≈ 4.19 µM)	0	0	inhibition (INH) (Klebsiella pneumoniae [20]): <20%; MIC (Klebsiella pneumoniae [21]): 16 µg/mL (≈ 33.6 µM); MIC (Acinetobacter baumannii [22]): 16 µg/mL (≈ 33.6 µM); inhibition (INH) (Pseudomonas aeruginosa [23]): <20%; MIC (Klebsiella pneumoniae [24]): 8 µg/mL; inhibition (INH) (Escherichia coli [25]): <20%; MIC (Pseudomonas aeruginosa [26]): 16 µg/mL; MIC (Pseudomonas aeruginosa [27]): > 128 µg/mL; MIC (Acinetobacter baumannii [28]): 1 µg/mL; MIC (Staphylococcus aureus [29]): 2 µg/mL (≈ 4.19 µM); fold change (FC) (Pseudomonas aeruginosa [30]): 0; fold change (FC) (Acinetobacter baumannii [31]): >=4; MIC (Enterococcus faecalis [32]): 4 µg/mL (≈ 8.39 µM); inhibition (INH) (Acinetobacter baumannii [33]): <20%
